Assay results: ChEMBL document CHEMBL1671627, “Increasing trends in antimicrobial resistance among clinically important anaerobes and Bacteroides fragilis isolates causing nosocomial infections: emerging resistance to carbapenems” (2008)
≈ marks a conversion by molar mass, not a printed value.

Legend:
Clostridium tertium [1] = assay: Antibacterial activity against beta-lactamase producing Clostridium tertium assessed as resistant isolates by CLSI agar dilution method in presence of Tazobactam; format: functional
Outline: (§1)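 207 nonduplicate anaerobic blood isolates from patients with bloodstream infections at NTUH, collected January–December 2006. MICs were determined by agar dilution following CLSI guidelines. Inocula were applied with a Steers replicator onto supplemented Brucella blood agar and incubated 48 h at 35°C in an anaerobic chamber. MIC was the lowest concentration inhibiting growth. B. fragilis ATCC 25285, B. thetaiotaomicron ATCC 29741 and E. lentum ATCC 43055 served as controls in each run.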

Prevotella intermedia [2] = assay: Antibacterial activity against Prevotella intermedia assessed as susceptible isolates by CLSI agar dilution method; format: functional
Parvimonas micra [3] = assay: Antibacterial activity against beta-lactamase producing Micromonas micros assessed as susceptible isolates by CLSI agar dilution method in presence of Tazobactam; format: functional
Outline: (§2)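 CLSI agar dilution MICs for anaerobic blood isolates (nonduplicate) collected from bloodstream-infection patients at a Taiwanese tertiary hospital, January–December 2006. Isolates were spotted by Steers replicator onto supplemented Brucella blood agar and incubated anaerobically for 48 h at 35°C. MIC was the lowest drug concentration inhibiting growth. Each run included B. fragilis ATCC 25285, B. thetaiotaomicron ATCC 29741 and E. lentum ATCC 43055 as quality-control strains.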

Prevotella buccae [4] = assay: Antibacterial activity against Prevotella buccae assessed as susceptible isolates by CLSI agar dilution method; format: functional, Segatella buccae
Fusobacterium varium [5] = assay: Antibacterial activity against Fusobacterium varium by CLSI agar dilution method in presence of Tazobactam; format: functional
Outline: (§3)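 Agar dilution per CLSI guidelines on nonduplicate anaerobic bloodstream isolates collected at NTUH, January to December 2006. Isolates were spotted by Steers replicator onto supplemented Brucella blood agar and incubated anaerobically for 48 h at 35°C. MIC was the lowest drug concentration that inhibited growth. B. fragilis ATCC 25285, B. thetaiotaomicron ATCC 29741 and E. lentum ATCC 43055 were run as QC in each run.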

[6] = test system: Fusobacterium necrophorum; assay: Antibacterial activity against Fusobacterium necrophorum assessed as susceptible isolates by CLSI agar dilution method; format: functional
Parvimonas micra [7] = assay: Antibacterial activity against beta-lactamase producing Micromonas micros by CLSI agar dilution method in presence of Tazobactam; format: functional; outline: as §2
Fusobacterium varium [8] = assay: Antibacterial activity against Fusobacterium varium assessed as susceptible isolates by CLSI agar dilution method in presence of Tazobactam; format: functional; outline: as §3
Prevotella buccae [9] = assay: Antibacterial activity against Prevotella buccae by CLSI agar dilution method; format: functional; conditions: Segatella buccae
Bacteroides caccae [10] = assay: Antibacterial activity against beta-lactamase producing Bacteroides caccae assessed as resistant isolates by CLSI agar dilution method in presence of Tazobactam; format: functional; outline: as §1
Clostridium perfringens = assay: microbe, parasite or virus in culture; format: functional
[11] = test system: Fusobacterium necrophorum; assay: Antibacterial activity against Fusobacterium necrophorum by CLSI agar dilution method in presence of Tazobactam; format: functional; outline: as §3
[12] = test system: Fusobacterium necrophorum; assay: Antibacterial activity against Fusobacterium necrophorum assessed as resistant isolates by CLSI agar dilution method; format: functional
[13] = test system: Peptostreptococcus anaerobius; assay: Antibacterial activity against beta-lactamase producing Peptostreptococcus anaerobius by CLSI agar dilution method in presence of Tazobactam; format: functional; outline: as §2
Clostridium septicum [14] = assay: Antibacterial activity against beta-lactamase producing Clostridium septicum assessed as susceptible isolates by CLSI agar dilution method; format: functional
[15] = test system: Peptoniphilus asaccharolyticus; assay: Antibacterial activity against beta-lactamase producing Peptoniphilus asaccharolyticus assessed as susceptible isolates by CLSI agar dilution method; format: functional
[16] = test system: Prevotella melaninogenica; assay: Antibacterial activity against Prevotella melaninogenica by CLSI agar dilution method in presence of Tazobactam; format: functional; outline: as §3
Fusobacterium nucleatum [17] = assay: Antibacterial activity against Fusobacterium nucleatum assessed as resistant isolates by CLSI agar dilution method in presence of Tazobactam; format: functional; outline: as §1
Prevotella buccae [18] = assay: Antibacterial activity against Prevotella buccae assessed as resistant isolates by CLSI agar dilution method; format: functional, Segatella buccae
[19] = test system: Prevotella melaninogenica; assay: Antibacterial activity against Prevotella melaninogenica assessed as susceptible isolates by CLSI agar dilution method in presence of Tazobactam; format: functional; outline: as §3
Bacteroides caccae [20] = assay: Antibacterial activity against beta-lactamase producing Bacteroides caccae assessed as resistant isolates by CLSI agar dilution method in presence of clavulanate; format: functional; outline: as §1
Clostridium septicum [21] = assay: Antibacterial activity against beta-lactamase producing Clostridium septicum assessed as resistant isolates by CLSI agar dilution method in presence of clavulanate; format: functional; outline: as §1
Fusobacterium nucleatum [22] = assay: Antibacterial activity against Fusobacterium nucleatum by CLSI agar dilution method in presence of clavulanate; format: functional; outline: as §3
Fusobacterium varium [23] = assay: Antibacterial activity against Fusobacterium varium by CLSI agar dilution method in presence of clavulanate; format: functional; outline: as §3
[24] = test system: Fusobacterium necrophorum; assay: Antibacterial activity against Fusobacterium necrophorum by CLSI agar dilution method in presence of clavulanate; format: functional; outline: as §3
Prevotella buccae [25] = assay: Antibacterial activity against Prevotella buccae assessed as susceptible isolates by CLSI agar dilution method in presence of clavulanate; format: functional, Segatella buccae; outline: as §3
Clostridium tertium [26] = assay: Antibacterial activity against beta-lactamase producing Clostridium tertium assessed as susceptible isolates by CLSI agar dilution method in presence of clavulanate; format: functional; outline: as §2
[27] = test system: Clostridium paraputrificum; assay: Antibacterial activity against beta-lactamase producing Clostridium paraputrificum assessed as resistant isolates by CLSI agar dilution method in presence of clavulanate; format: functional; outline: as §1
[28] = test system: Peptoniphilus asaccharolyticus; assay: Antibacterial activity against beta-lactamase producing Peptoniphilus asaccharolyticus by CLSI agar dilution method in presence of clavulanate; format: functional; outline: as §2
Prevotella intermedia [29] = assay: Antibacterial activity against Prevotella intermedia by CLSI agar dilution method in presence of clavulanate; format: functional; outline: as §3

Question: What does the source list for `CCN1CCN(C(=O)N[C@@H](C(=O)N[C@@H]2C(=O)N3[C@@H]2SC(C)(C)[C@@H]3C(=O)O)c2ccccc2)C(=O)C1=O` [PIPERACILLIN]?
Answer: Activity (Clostridium tertium [1]): 0%; Activity (Prevotella intermedia [2]): 71%; Activity (Parvimonas micra [3]): 97%; Activity (Prevotella buccae [4]): 71%; MIC50 (Fusobacterium varium [5]): 0.5 µg/mL; MIC90 (Fusobacterium varium [5]): 2 µg/mL; Activity [6]: 90%; MIC (Parvimonas micra [7]): 0.03 µg/mL; MIC50 (Parvimonas micra [7]): 0.03 µg/mL; MIC90 (Parvimonas micra [7]): 2 µg/mL; Activity (Fusobacterium varium [8]): 100%; MIC50 (Prevotella buccae [9]): 16 µg/mL (≈ 30.9 µM); MIC90 (Prevotella buccae [9]): 128 µg/mL (≈ 247 µM); Activity (Bacteroides caccae [10]): 4%; MIC50 (Clostridium perfringens): 0.25 µg/mL (≈ 0.483 µM); MIC90 (Clostridium perfringens): 2 µg/mL (≈ 3.86 µM); MIC50 [11]: 0.5 µg/mL; MIC90 [11]: 2 µg/mL; Activity [12]: 10%; MIC [13]: 0.03 µg/mL; MIC50 [13]: 0.03 µg/mL; MIC90 [13]: 2 µg/mL; Activity (Clostridium septicum [14]): 100%; Activity [15]: 97%; MIC [16]: 0.03 µg/mL; MIC50 [16]: 0.03 µg/mL; MIC90 [16]: 1 µg/mL; Activity (Fusobacterium nucleatum [17]): 0%; Activity (Prevotella buccae [18]): 22%; Activity [19]: 100%

Question: How did the Activity (Bacteroides caccae [20]) turn out when `CC1(C)S[C@@H]2[C@H](NC(=O)[C@H](N)c3ccc(O)cc3)C(=O)N2[C@H]1C(=O)O` [AMOXICILLIN] was run?
Answer: 30%

Question: What about the Activity (Clostridium septicum [21]) of the same compound?
Answer: 4%

Question: What about the MIC50 (Fusobacterium nucleatum [22]) of the same compound?
Answer: 2 µg/mL

Question: And the MIC90 (Fusobacterium nucleatum [22])?
Answer: 4 µg/mL

Question: And the MIC50 (Fusobacterium varium [23])?
Answer: 2 µg/mL

Question: What about the MIC90 (Fusobacterium varium [23]) of the same compound?
Answer: 4 µg/mL

Question: And the MIC50 [24]?
Answer: 2 µg/mL

Question: And the MIC90 [24]?
Answer: 4 µg/mL

Question: What about the Activity (Prevotella buccae [25]) of the same compound?
Answer: 81%

Question: What about the Activity (Clostridium tertium [26]) of the same compound?
Answer: 96%

Question: What about the Activity [27] of the same compound?
Answer: 4%

Question: And the MIC50 [28]?
Answer: 0.25 µg/mL

Question: And the MIC90 [28]?
Answer: 2 µg/mL

Question: What about the MIC50 (Prevotella intermedia [29]) of the same compound?
Answer: 4 µg/mL

Question: What about the MIC90 (Prevotella intermedia [29]) of the same compound?
Answer: 16 µg/mL
